An excerpt weighted towards active compounds, which were near 0.92% of everything screened.
FN deposit inh = fibronectin deposition inhibition; 350,000 tested, 0.086% active; AID 743247; AH1F fibroblasts, Alexa488-fibronectin deposition fluorescence, overnight; inhibition, % at 12.6 µM;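 active = mean inhibition across replicates of 30% or more, regardless of how many single replicates reach that level; inconclusive = mean under 30% yet at least half of replicates reach 30%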
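material = AH1F fibroblast monolayer depositing Alexa488-labelled fibronectin into matrix | amount = 10000 AH1F cells/well | buffer or medium = DMEM plus 2% serum, read in PBS | incubation = 1 h cell adhesion before compound, then overnight fibronectin incubation | detection = fluorescence at 485 nm excitation, 525 nm emission | evaluation = percent inhibition as loss of matrix-bound fibronectin fluorescence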
RAD54 branch = inhibitors of human RAD54 branch migration; 360,000 tested, 0.14% active; AID 602329; RAD54 Holliday junction branch migration, FAM/BHQ fluorescence; inhibition, % at 10.4 µM;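 active = mean normalized replicate activity at least 40 and at least half of replicates scoring 40 or more; inconclusive = only one of the two criteria met; inactive = mean below 40 and under half of replicates reaching 40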;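 note: inhibitors cause a drop in the FAM fluorescence signal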
Target sequence (Q92698 whole entry, looked up): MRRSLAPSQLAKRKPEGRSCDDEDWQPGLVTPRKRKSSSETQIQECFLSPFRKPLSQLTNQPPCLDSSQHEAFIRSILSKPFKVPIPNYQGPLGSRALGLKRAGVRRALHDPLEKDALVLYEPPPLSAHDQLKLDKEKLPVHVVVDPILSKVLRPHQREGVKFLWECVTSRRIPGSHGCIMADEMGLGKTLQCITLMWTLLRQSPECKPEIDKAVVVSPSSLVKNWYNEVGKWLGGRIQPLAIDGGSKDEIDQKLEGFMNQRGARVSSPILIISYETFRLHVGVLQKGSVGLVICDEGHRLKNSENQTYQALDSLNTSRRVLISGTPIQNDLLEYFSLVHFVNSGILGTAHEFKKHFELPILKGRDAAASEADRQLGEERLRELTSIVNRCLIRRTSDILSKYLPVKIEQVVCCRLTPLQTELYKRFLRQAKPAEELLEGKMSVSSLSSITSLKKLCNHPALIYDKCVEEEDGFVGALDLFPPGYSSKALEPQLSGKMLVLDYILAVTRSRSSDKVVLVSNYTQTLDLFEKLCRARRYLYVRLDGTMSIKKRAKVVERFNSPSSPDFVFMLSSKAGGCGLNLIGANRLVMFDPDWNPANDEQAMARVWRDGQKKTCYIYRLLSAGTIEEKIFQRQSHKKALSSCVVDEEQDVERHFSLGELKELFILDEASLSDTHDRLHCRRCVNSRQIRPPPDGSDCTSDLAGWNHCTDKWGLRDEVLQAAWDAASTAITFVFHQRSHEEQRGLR
MLL AF4-AF9 inh = MLL-AF4/AF9 protein interaction inhibition. P42568. AlphaScreen, biotin-AF4 peptide binding to FLAG-AF9. inhibition, % at 10 µM. 350,000 tested, 0.47% active. AID 651704;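 active = every replicate reaching a set inhibition limit, whatever the replicate mean, cut at about 25% in these data; inconclusive = mean inhibition reaches that limit but some replicates miss it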
RAD52 anneal inh = RAD52 (human) annealing inhibition; P43351; inhibition, % at 18.7 µM; AID 651710; recombinant RAD52 DNA annealing, FRET fluorescence; 360,000 tested, 0.46% active;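 active = every replicate showing at least 50% inhibition; inconclusive = mean inhibition at least 50% but not in every replicate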
Glyco luc inh = N-linked glycosylation inhibition; D54 ERlucT glycosylation luciferase reporter, 24 h; percent of 100 nM tunicamycin response; reporter increase, % at 12.5 µM; 360,000 tested, 0.23% active; AID 588692;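 active = mean luciferase reporter signal, scaled so untreated is 0 and the glycosylation-blocking control 100, at or above a set limit in every replicate; inconclusive = mean reaches the limit but not every replicate does; inactive = mean below the limit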;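 note: luciferase carries N-glycosylation sites so blocking glycosylation raises the light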
A number is an active result; – = inactive; ? = inconclusive; · = not tested or not shown.

SMILES	FN deposit inh	RAD54 branch	MLL AF4-AF9 inh	RAD52 anneal inh	Glyco luc inh
C[C@H](CO)N1C[C@H](C)[C@@H](CN(C)Cc2ccc(C(=O)Nc3ccccc3N)cc2)Oc2ccc(NC(=O)Cc3cn(C)c4ccccc34)cc2CC1=O	·	–	–	61	·
CCCCCc1cc(=O)oc2c(C(CCN3CCCCC3)c3ccc4c(c3)OCO4)c(OC)cc(OC)c12 (centres undefined)	–	–	26.8	–	–
COCC(=O)N1C[C@H](C)[C@@H](OC)CN(C)C(=O)c2cc(NC(=O)c3ccccc3)ccc2OC[C@@H]1C	–	–	–	–	·
COc1cc(/C=N/NC(=O)c2ccc(-c3ccccc3)cc2)cc(OC)c1OC	–	·	·	·	33
CCn1c2ccccc2c2nc3ccccc3nc21	·	–	·	·	–
COc1cc(/C=N/NC(=O)c2cccs2)ccc1OCc1ccccc1	·	–	·	·	–
CCOC(=O)C/C(=N\Nc1ncnc2ccccc12)c1ccccc1	–	–	–	–	–
COc1ccc(C(=O)/C=C/c2ccc(OC(=O)c3cc(OC)c(OC)c(OC)c3)cc2)cc1	–	–	–	–	42
C/C=C/c1cccc(-c2nc(C(=O)NC3CCC3)cc3c2[C@H](CCO)N([S@@](=O)C(C)(C)C)C3)c1	–	·	·	·	·
Cc1ccc(/C=C2/Sc3ccccc3N(CC(=O)NCC3CCCO3)C2=O)cc1 (centres undefined)	·	–	·	·	–
C[C@@H]1CCCCO[C@H](CN(C)Cc2ccc3c(c2)OCO3)[C@@H](C)CN([C@@H](C)CO)C(=O)c2cc(NC(=O)Nc3ccc(C(F)(F)F)cc3)ccc2O1	·	–	–	61	·
Oc1ccc(N=Nc2ccc3ccccc3c2)cc1	–	–	26	–	–
Cc1ccc(C(=O)N/C(=C/c2cccs2)C(=O)NCCc2c[nH]c3ccccc23)cc1	–	–	–	–	55.3
O=S(=O)(c1ccc(F)cc1)N1CCCCN2[C@H](CO)[C@H](c3ccc(C#CC4CCCC4)cc3)[C@H]2C1	·	–	–	58	·
O=[N+]([O-])c1ccc(Sc2cc[n+]([O-])c3ccccc23)c([N+](=O)[O-])c1	–	–	–	–	28
CCOC(=O)C1=C(C)Nc2nc3ccccc3n2C1c1ccncc1 (centres undefined)	14	–	·	·	–
CN(C)CCCN1c2ccc(O)cc2Sc2ccc(Cl)cc21	–	–	51.3	–	–
COc1ccc(NS(=O)(=O)c2cccc(C(=O)N3CCN(Cc4cc(OC)ccc4OC)CC3)c2)cc1	–	–	–	–	–
Cc1noc(C)c1NC(=O)N(C)C[C@H]1OCCCC[C@@H](C)Oc2ccc(NC(=O)Cc3ccccc3)cc2C(=O)N([C@@H](C)CO)C[C@H]1C	·	–	–	–	·
C#CCOCCOCCOCCNc1nc(N2CCN(C(=O)C([C@@H](C)O)n3cc([C@@H](N)CCCCN)nn3)CC2)nc(N2CCN(C(=O)[C@H](CCC(=O)O)n3cc([C@@H](N)CCCCN)nn3)CC2)n1 (some centres undefined)	–	–	–	–	–
CN1CCN(C(c2ccccc2)c2nnnn2Cc2ccccc2)CC1 (centres undefined)	·	–	·	·	–
COc1cc(CN2CC3(CN(C)C3)c3c([nH]c4cc(OC)ccc34)[C@@H]2CO)cc(OC)c1	·	·	–	53.8	·
Cc1cc(N2CCN(c3ccc(C(F)(F)F)cc3[N+](=O)[O-])CC2)c2ccccc2n1	–	–	–	–	–
CC(C)CNC(=O)COC(=O)c1cccc(S(=O)(=O)NCC(F)(F)F)c1	–	–	25	–	–
O=S(=O)(c1ccc(F)cc1)N1CCCCN2[C@H](C1)[C@@H](c1ccc(-c3ccccc3F)cc1)[C@@H]2CO	·	–	–	–	·
SMILES	FN deposit inh	RAD54 branch	MLL AF4-AF9 inh	RAD52 anneal inh	Glyco luc inh
O=C(NCCC1=CCCCC1)C1CCC(CNc2nc(=S)[nH]c3ccccc23)CC1 (centres undefined)	–	–	–	–	58
COc1ccc2c(c1)[C@H]1[C@H](CO2)[C@H](c2ccccc2)[C@]2(C)C(=O)Nc3ccc(Br)cc3C(=O)N12	–	–	–	–	41
COCCNC(=O)C[C@H]1C[C@H]2c3cc(NC(=O)C4CCOCC4)ccc3O[C@H]2[C@@H](CO)O1	–	·	·	·	·
Clc1ccccc1/C=N/N1CCN(Cc2ccccc2)CC1	–	–	34.2	–	–
N#Cc1c(N2CCCC(O)C2)nc(N)c2c(N)nc3c(c12)CC(=O)N3C12CC3CC(CC(C3)C1)C2 (centres undefined)	–	–	·	·	40.6
C[C@@H]1CN([C@@H](C)CO)C(=O)c2cc(NC(=O)Cc3ccccc3)ccc2O[C@H]1CN(C)S(=O)(=O)c1cccs1	·	–	–	–	·
O=C(C[C@@H]1CC[C@H](NC(=O)c2ccc3c(c2)OCO3)[C@H](CO)O1)NC1Cc2ccccc2C1	–	–	–	–	·
CC1=C(N2CCOCC2)CCC1=O	–	–	–	–	–
Cc1cc(N(CCO)CCO)ccc1N=Nc1cc(F)ccc1F	–	–	35	–	–
N#Cc1ccc(-c2ccc3c(c2)[C@@H]2[C@@H](CCN2S(=O)(=O)c2cccc(F)c2)[C@H](CO)N3)cc1	31	–	–	–	·
C[C@@H]1CN([C@H](C)CO)C(=O)c2cc(-c3ccc(F)cc3)cnc2O[C@H]1CN(C)C(=O)Nc1ccc(F)cc1	–	·	·	·	·
C[C@@H]1CN([C@H](C)CO)C(=O)c2c(c3ccccc3n2C)-c2ccccc2CO[C@@H]1CN(C)S(=O)(=O)c1ccc(F)cc1	–	·	·	·	·
CC(=O)Nc1ccc(NC(=O)c2nc(S(=O)(=O)Cc3ccccc3)ncc2Cl)cc1	51	–	–	–	–
C[C@@H]1CN([C@@H](C)CO)C(=O)Cc2cc(N(C)C)ccc2O[C@@H]1CN(C)C(=O)Nc1cccc2ccccc12	·	–	–	–	·
COc1ccc(OC)c(Nc2c3ccccc3nc3ccccc23)c1	–	–	40.4	–	–
COc1cccc(NC(=O)N[C@H]2CC[C@H](CC(=O)Nc3ccc(-c4ccccc4)cc3)O[C@@H]2CO)c1	–	–	–	–	·
COc1ccc(Nc2ncnc3ccccc23)c(OC)c1	–	–	·	·	–
O=S(=O)(c1ccc(F)cc1)N1CCCCN2[C@@H](CO)[C@H](c3ccc(-c4ccccc4F)cc3)[C@@H]2C1	·	–	–	59	·
COC(=O)c1ccccc1NC1c2ccccc2C(=O)N1c1cccnc1 (centres undefined)	–	–	55	–	–
O=S(=O)([N-]c1nc2ccccc2nc1-n1cc[n+](Cc2ccccc2)c1)c1ccc(Br)cc1	–	–	–	–	48
Cc1cnc(NC(=O)c2cc(S(=O)(=O)N(C)C)ccc2N2CCCC2)s1	–	–	–	–	97.8
CN(C)c1ccc(/C=C2\CCC/C(=C\c3ccccc3)C2=O)cc1	–	–	–	–	–
CC1=C(SCc2ccccc2)C(=O)c2ccccc2C1=O	·	–	–	–	–
C[C@H](CO)N1C[C@H](C)[C@@H](CN(C)C(=O)CN(C)C)Oc2cc(C#Cc3ccc(F)cc3)ccc2S1(=O)=O	–	–	–	52	·
COc1ccc2c3c([nH]c2c1)[C@H](CO)N(C(=O)c1ccccn1)CC31CCN(C(=O)C2CCC2)CC1	·	·	–	–	·
COc1ccc2c3c([nH]c2c1)[C@H](CO)N(Cc1cccc(Cl)c1)CC31CN(C)C1	·	·	–	55.7	·
COCC#Cc1cnc2c(c1)C(=O)N([C@@H](C)CO)C[C@H](C)[C@H](CN(C)C(=O)C1CCCCC1)O2	·	–	–	–	·

Screens from PubChem.
